Assay results from paper PMC6624389 (British Journal of Clinical Pharmacology, 2019).

How the values were obtained:
T2DM patients [1] = conditions: T2DM patients with mean FPG 8–9 mmol/L (144–162 mg/dL); cited from earlier work
[2] = cited from earlier work
[3] = cited from earlier work; remark: listed apart in the source
[4] = system: Japanese healthy subjects and patients with T2DM; experiment: Phase I and clinical pharmacology studies; format: in vivo, human
Procedure, shortened: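 Oral dosing in three studies. Healthy subjects received single fasted doses of 1–300 mg, or 20–100 mg daily after a standardized meal. T2DM patients received 50 or 100 mg daily for 14 days. A single 50 mg dose was given to T2DM patients grouped by eGFR. Urine was collected for 24 h predose and in postdose intervals, and UGE24h was calculated. Pooled data from 137 subjects were plotted against FPG and AUC24h.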

[5] = Simulation of steady-state AUC24h using post-hoc CL/F from the final PopPK model; set-up: species or system human
Procedure, shortened: (§1)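 Steady state was simulated for 887 Japanese T2DM patients at 12.5, 25, 50 and 100 mg once daily. AUC24h came from individual post-hoc CL/F of the final PopPK model, and ΔUGE24h came from the final PK/PD model. The 50 mg regimen was also summarized by eGFR class (≥90, 60 to <90, 30 to <60 mL/min/1.73 m2). Results are given as median and 2.5th–97.5th percentiles.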

[6] = system: Japanese patients with T2DM; experiment: Simulation of steady-state ΔUGE24h by the final PK/PD model; set-up: species or system human; conditions: 50 mg once daily
Procedure, shortened: as §1

[7] = system: Japanese patients with T2DM; conditions: once daily 50 mg for 16 weeks; cited from earlier work
[8] = system: T2DM patients with moderate renal impairment; conditions: cited from earlier work
Population PK model = format: in vivo, human
Procedure, shortened: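 The prior model was built from 534 plasma concentrations in 43 T2DM patients sampled serially after oral dosing. It was a 2-compartment model with first-order absorption (ADVAN4/TRANS4), log-normal interindividual variability and proportional residual error, fitted by FOCE with interaction. It served via $PRIOR to fit trough concentrations from four later studies. Covariates on CL/F were tested stepwise. Plasma drug was measured by LC–MS/MS (LLOQ 1 ng/mL).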

[9] = system: Japanese healthy subjects and patients with T2DM; experiment: PK/PD maximum effect; format: in vivo, human
Procedure, shortened: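 Emax model fitted in NONMEM (FOCE with interaction) to pooled healthy-subject and T2DM data from three studies. AUC24h came from noncompartmental analysis, and UGE24h was taken over matching intervals. Emax was modelled as dependent on FAC (FPG × GFR) up to a threshold of 18 000 and constant above it. There was no interindividual variability, and residual error was additive plus proportional. Covariates were added stepwise (P < .05) and removed backward (P < .001), and the model was bootstrapped.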

T2DM patients [10] = conditions: once daily 12.5, 25, 50 and 100 mg, 12 weeks; cited from earlier work
[11] = cited from earlier work; remark: listed apart in the source
[12] = system: Japanese healthy subjects and patients with T2DM; conditions: phase I and clinical pharmacology studies; cited from earlier work

Structure (SMILES): OC[C@H]1O[C@@H](c2ccc(Cl)c(Cc3ccc(O[C@H]4CCOC4)cc3)c2)[C@H](O)[C@@H](O)[C@@H]1O [empagliflozin]
- Emax (T2DM patients [1]): 120 g/24 h

Structure (SMILES): OC[C@H]1O[C@@H](c2ccc(F)c(Cc3cc4ccccc4s3)c2)[C@H](O)[C@@H](O)[C@@H]1O [ipragliflozin]
- urinary excretion ratio of unchanged ipragliflozin [2]: approximately 1%
- protein binding ex vivo [3]: ~ 96%
- effects on UGE at low doses ([4]; 1 and 3 mg single dose, healthy subjects, Study A): no significant effects
- UGE after single and multiple doses ([4]; healthy subjects and T2DM patients, exploratory assessment): dose‐dependent increase
- higher exposure in moderate renal impairment patients with T2DM ([5]; descriptive comparison of assessed AUC and simulation by final PopPK model): about 20%
- change in exposure caused by covariates other than GFR (BSA, TPRO, TBIL) ([5]; final PopPK model): ≤ 10%
- increase in AUC24h, moderate renal impairment compared to normal renal function ([5]; simulation, 50 mg once daily, T2DM patients): 1.17 fold
- change in ΔUGE24h, moderate renal impairment compared to normal renal function [6]: 0.76 fold
- decreasing FPG and HbA1c levels versus placebo [7]: superior to a placebo
- tolerability [7]: well tolerated
- antidiabetic effect [8]: weaker antidiabetic effect
- Interindividual variability of CL/F (Population PK model; base model, before covariates): 26.8%
- Interindividual variability ω^2: CL (Population PK model; final PopPK model): 0.0533
- Vd/F (Population PK model; human, plasma, oral): 39.4 L
- first order absorption rate constant Ka (Population PK model; population mean, T2DM patients): 6.38 h⁻¹
- oral clearance CL/F (Population PK model; population mean, T2DM patients): 9.47 L/h
- glucose excretion effect versus dose ([9]; above 50 mg daily dose, suggested by PK/PD model): almost reaches the maximum level
- Emax of ΔUGE24h: FAC > 18 000 ([9]; population mean, constant above FAC threshold): 107 g/24 h
- Emax of ΔUGE24h: FAC ≤ 18 000 ([9]; population mean, reference FPG 100 mg/dL and GFR 90 mL/min): 72.3 g/24 h
- fasting plasma glucose (FPG) and HbA1c levels (T2DM patients [10]): dose‐dependent decreases
- oral bioavailability [11]: > 90%
- exposure versus dose [12]: increase dose‐dependently
- tolerability [12]: consistently well tolerated
- urinary glucose excretion (UGE) versus dose [12]: increase dose‐dependently
